The results in this text go back to PMC3153576 (Biochemistry, 2011).

Common to all, as to assay type: binding
One assay has as its target PRMT1 (Rattus norvegicus, UniProt Q63009). In words: Stopped-flow dissociation from PRMT1. As to conditions: compared with second phase in methylation course.
The target in assay [1] is T1, PRMT1-SAH complex (Rattus norvegicus, UniProt Q63009). The assay is described as follows: Stopped-flow association with PRMT1-SAH. In short, it runs like this:
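His-tagged rat PRMT1 expressed in E. coli and Ni-resin purified. PRMT1 (2, 4, 6 μM) was preincubated with 100 μM SAH, then rapidly mixed with 0.4 μM fluorescein-labelled H4 peptide. Fluorescence quench read at ex 495 nm, 510 nm long-pass emission; 4–6 shots averaged. Traces fit double-exponential; kobs versus PRMT1 fit to two-step model for k1, k−1, k2, k−2.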

Assay [2] concerns the target T1, PRMT1-SAH complex. In words: Stopped-flow dissociation from PRMT1-SAH. Conditions: 100 μM SAH. A digest of the protocol: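 Trapping experiment using rat His-PRMT1. 0.4 μM fluorescein-labelled H4 peptide (H4FLme1 or H4FLme2) was premixed with 2 μM PRMT1 and 100 μM SAH, then rapidly mixed with 50 μM unlabelled H4(1–20). Fluorescence recovery read at ex 495 nm, 510 nm long-pass emission; 4–6 injections averaged; double-exponential fit.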

T1 sequence (Q63009 whole entry, one chain of several): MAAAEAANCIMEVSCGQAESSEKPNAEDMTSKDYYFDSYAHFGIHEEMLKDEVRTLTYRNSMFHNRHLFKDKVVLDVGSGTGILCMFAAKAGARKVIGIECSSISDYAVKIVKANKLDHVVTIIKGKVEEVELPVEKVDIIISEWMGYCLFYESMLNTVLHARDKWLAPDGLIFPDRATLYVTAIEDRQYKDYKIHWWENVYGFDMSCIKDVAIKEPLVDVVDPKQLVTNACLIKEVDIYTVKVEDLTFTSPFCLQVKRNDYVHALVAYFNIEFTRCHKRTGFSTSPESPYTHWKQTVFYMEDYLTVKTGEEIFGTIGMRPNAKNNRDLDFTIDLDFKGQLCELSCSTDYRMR
PRMT1, sequence (Q63009 whole entry): as the sequence (Q63009 whole entry, one chain of several) above

As for “Ac-SGRme2GKGGKGDpr(FL)GKGGAKRHRK [H4FLme2]”, the “Dissociation rate constant relative to slow-phase (methylation) rate constants” value at PRMT1 is “several thousand-fold larger”.

On to “Ac-SGRme1GKGGKGDpr(FL)GKGGAKRHRK [H4FLme1]”, for which the “Observed first-order rate constant for binding (kobs)” value on PRMT1-SAH complex [1] (2 μM PRMT1 in presence of the cofactor) worked out at 248 ± 3 s⁻¹. Also, at PRMT1-SAH complex [1] (100 μM SAH), the “Association rate constant with PRMT1-SAH relative to apo PRMT1” value is “two-fold higher”. Moreover, the “k2 + k−2 (plateau of the slow phase)” value on PRMT1-SAH complex [1] (two-step binding model (eq 5), 100 μM SAH, 30°C) came to 36 ± 2 s⁻¹. In addition, the “Dissociation rate constant relative to slow-phase (methylation) rate constants” value on PRMT1 is “several thousand-fold larger”. The “koff from PRMT1-SAH relative to apo-PRMT1” value at PRMT1-SAH complex [2] is on record as “about three-fold lower”.
